Hits are enriched below; roughly 2.3% of the tested compounds scored in any of these assays.
TAAR1 agonist = agonists of human TAAR1; Q96RJ0; CHO RD-HGA16 TAAR1, Fluo-8 calcium fluorescence; vehicle wells 0%, saturating PEA agonist 100%; activation, % at 3 µM; 360,000 compounds, 0.99% hits;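 active means activation above the mean activation of all test compounds in the run plus 3 SD, cut at about 38% in these data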
Target sequence (Q96RJ0 whole entry, looked up): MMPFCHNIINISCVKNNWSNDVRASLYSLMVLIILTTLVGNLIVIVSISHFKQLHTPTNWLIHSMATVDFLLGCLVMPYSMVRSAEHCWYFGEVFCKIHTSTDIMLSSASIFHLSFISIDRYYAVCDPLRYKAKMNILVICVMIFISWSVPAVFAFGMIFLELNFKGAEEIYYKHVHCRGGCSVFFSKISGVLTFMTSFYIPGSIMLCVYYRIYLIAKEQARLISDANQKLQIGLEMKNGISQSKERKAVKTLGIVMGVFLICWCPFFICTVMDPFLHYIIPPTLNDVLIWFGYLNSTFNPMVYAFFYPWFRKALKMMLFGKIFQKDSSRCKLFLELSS
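test system = CHO RD-HGA16 cells carrying human TAAR1 plus Gα16 | schedule = 17-24 h seeding, 75 min 37 °C dye, 30 min RT | compound dosing = 3 µM single concentration | control set = DMSO and PEA EC100 | replicates = n 1 | signal = Fluo-8 fluorescence, 5 s baseline then 140 s kinetic read | measure = percent activation vs PEA EC100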
TAAR1 antagonist = antagonists of human TAAR1. CHO RD-HGA16 TAAR1, Fluo-8 calcium fluorescence, antagonist. Q96RJ0. 360,000 compounds, 1.5% hits. inhibition, % at 3 µM. AID 624466;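 active means inhibition above a per-plate cutoff, the mean inhibition of test compounds on that plate plus 3 SD, cut at about 49% in these data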
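test system = CHO RD-HGA16 cells bearing hTAAR1 | replication = singlicate | controls = DMSO-only wells and EC80 β-PEA-stimulated wells | reagent = EC80 β-phenethylamine stimulus | read-out basis = percent inhibition of PEA-evoked calcium signal, max/basal emission ratio | schedule = seeding 17-24 h prior, 75-min 37 °C, 30-min RT dye loading | signal = kinetic Fluo-8 calcium fluorescence measurement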
V1aR counter = activates human V1a receptor in oxytocin agonist counter-screen; P37288; CHO-V1R cells, Fluo-8 calcium fluorescence, agonist mode; 0% DMSO, 100% 3 nM vasopressin; activation, % at 3 µM; 320,000 compounds, 0.25% hits; AID 2797;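 active means activation above the mean activation of all tested compounds plus 3 SD, per screening run, cut at about 20% in these data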;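 further: signal is peak over basal fluorescence ratio across a 100 second FLIPR read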
OXTR potentiator = potentiates the human oxytocin receptor response; activation, % at 3 µM; CHO-OTR cells, Fluo-8 calcium fluorescence, potentiator mode; 0% = oxytocin EC15, 100% = EC100; 320,000 compounds, 0.061% hits;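 active means activation above that plate's cutoff, the mean activation of tested compounds plus 3 SD, cut at about 6.6% in these data, passing the limit was not always enough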
Target sequence (P30559 whole entry, looked up): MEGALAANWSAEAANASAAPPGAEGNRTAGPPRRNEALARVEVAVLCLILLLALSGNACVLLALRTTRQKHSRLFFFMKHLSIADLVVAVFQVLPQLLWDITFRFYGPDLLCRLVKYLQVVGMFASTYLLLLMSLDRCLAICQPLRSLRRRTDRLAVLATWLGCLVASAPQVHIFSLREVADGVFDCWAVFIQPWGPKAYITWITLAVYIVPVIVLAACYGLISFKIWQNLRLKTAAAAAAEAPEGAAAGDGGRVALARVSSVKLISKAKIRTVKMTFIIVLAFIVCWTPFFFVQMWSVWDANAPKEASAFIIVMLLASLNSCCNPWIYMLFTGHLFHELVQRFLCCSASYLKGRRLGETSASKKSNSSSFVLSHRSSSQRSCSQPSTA
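System: human OTR in CHO cells / Also added: sub-maximal oxytocin, roughly EC15 / Control set: EC15 oxytocin low, 75 nM oxytocin high / Schedule: 6 min compound pre-incubation at room temperature, 100 s kinetic read / Compound: single-point 3.0 µM / Replication: singlicate / Technique: Fluo-8 calcium dye fluorescence / Read-out basis: % activation of max/min ratio relative to oxytocin controls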
OXTR ag = human OXTR agonism; P30559; CHO-OTR cells, Fluo-8 calcium fluorescence; normalized: DMSO 0%, oxytocin 100%; activation, % at 3 µM; 320,000 compounds, 0.32% hits; AID 2435;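 active means activation above the mean of all tested compounds plus 3 SD, cutoff set per screening run, cut at about 20% in these data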;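 further: peak over basal fluorescence ratio from a 100 s FLIPR kinetic read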
nonsel antag count = counter-screen for TAAR1 antagonists: nonselective antagonists. shares compounds with TAAR1 antagonist. counterscreen cell line, calcium fluorescence, antagonist mode. inhibition, % at 3 µM. 2,400 compounds, 77% hits. AID 651780; in the data active means inhibition above about 22%;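 further: CHO-Ga16 host cells stimulated with ATP at an EC80 level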
TAAR1 antag conf = human TAAR1 antagonism, confirmed. shares compounds with TAAR1 antagonist. TAAR1-expressing cells, fluorescence antagonist read-out. inhibition, % at 3 µM. 2,400 compounds, 40% hits. AID 651785; in the data active means inhibition above about 49%;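 further: CHO-Ga16 host cells challenged with agonist PEA near its EC80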
Ga16 ag counter = nonselective Ga16 agonist in TAAR1 antagonist counter-screen; shares compounds with TAAR1 antagonist; Ga16-expressing cells, calcium fluorescence, agonist counterscreen; activation, % at 3 µM; 2,400 compounds, 18% hits; in the data active means activation above about 12%
TAAR1 ag count = counter-screen for human TAAR1 antagonists: TAAR1 agonists. shares compounds with TAAR1 antagonist. hTAAR1 cell line, fluorescence activation, agonist mode. activation, % at 3 µM. 2,400 compounds, 2% hits. AID 651955; in the data active means activation above about 37%;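 further: CHO cells stably expressing TAAR1 with calcium dye readout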
Hits are given with their value; – = inactive; · = not tested or not shown.

SMILES	TAAR1 agonist	TAAR1 antagonist	V1aR counter	OXTR potentiator	OXTR ag	nonsel antag count	TAAR1 antag conf	Ga16 ag counter	TAAR1 ag count
CCN1CCCc2cc(CN(CCN3CCOCC3)C(=S)Nc3cccc(Cl)c3)ccc21	–	–	–	–	–	·	·	·	·
COc1cccc(C2C(C(=O)OC(C)C)=C(C)N=c3s/c(=C\c4ccc(C(=O)O)cc4)c(=O)n32)c1 (stereo unspecified)	–	60	–	–	–	34	53	17	–
Cc1[nH]c2ccccc2c1/C=C(\C#N)C(=O)NCc1ccccc1	–	–	–	–	–	·	·	·	·
C=CCOC(=O)C1=C[C@H](c2cn(C(C)=O)c3ccccc23)C[C@H](OCc2ccc(CO)cc2)O1	–	75.5	–	–	–	38.2	51.8	–	–
COc1ccc(C2C=C(c3ccc(C)cc3)Nc3ncnn32)cc1 (stereo unspecified)	–	–	·	·	·	·	·	·	·
COc1cc(-c2cc(C(=O)NCc3ccco3)c3ccccc3n2)cc(OC)c1OC	–	57	–	–	–	23	–	–	–
COc1cc(/C=N/Nc2nc(-c3ccc(S(=O)(=O)N(C)C)cc3)cs2)ccc1O	–	69	–	–	–	30	–	–	–
Cc1ccc(CNC(=O)CN(C(=O)C2(C)CC(=O)N=C3C=CC=CN32)c2ccccc2F)cc1 (stereo unspecified)	–	–	–	–	–	·	·	·	·
O=C(c1ccccn1)N1CCN(S(=O)(=O)c2ccc3ccccc3c2)CC1	–	–	–	–	–	·	·	·	·
COc1ccccc1OCC(=O)NNC(=O)c1c(-c2ccccc2Cl)noc1C	–	–	–	–	–	·	·	·	·
COc1cc(/C=C/c2nc(N)nc(-c3ccccc3O)n2)cc(OC)c1OC	–	–	–	–	–	·	·	·	·
C[C@H](CO)N1C[C@H](C)[C@@H](CN(C)C(=O)Nc2ccc3c(c2)OCO3)Oc2c(NC(=O)Nc3ccccc3)cccc2C1=O	–	58.5	–	–	–	25.6	–	–	–
CC(C)NC(=O)N(C)C[C@H]1Oc2c(NC(=O)Nc3ccc4c(c3)OCO4)cccc2C(=O)N([C@H](C)CO)C[C@@H]1C	–	–	–	–	–	·	·	·	·
C[C@H](NC(=O)c1nc[nH]c1C(=O)N[C@@H](CCCCNC(=O)OC(C)(C)C)C(=O)OC(C)(C)C)C(=O)OCc1ccccc1	–	–	–	–	–	·	·	·	·
COc1ccccc1OCC(=O)NNC(=O)C1CCN(c2ncnc3sc(C)c(C)c23)CC1	–	–	–	–	–	·	·	·	·
Cn1cnc(S(=O)(=O)NC2CCN(Cc3ccccc3)CC2)c1	–	–	–	–	–	·	·	·	·
CN(C1CCCCC1)S(=O)(=O)c1ccc(NC(=O)c2ccc(Br)o2)cc1	–	63	–	–	–	23	–	–	–
COc1ccc(/C=N/NC(=O)c2nc(-c3ccccc3)cc(-c3ccccc3)n2)cc1O	–	63	–	–	–	35	53	–	–
Cc1noc(NS(=O)(=O)c2ccc(NC(=O)c3cccc(S(=O)(=O)Nc4ccccc4F)c3)cc2)c1C	–	100	–	–	–	–	–	–	–
O=C(NCc1ccccc1)C1=C[C@@H](c2coc3ccccc3c2=O)C[C@@H](OCc2ccc(CO)cc2)O1	–	52.0	–	–	–	–	–	–	–
Cc1noc(NS(=O)(=O)c2ccc(NC(=O)c3ccccc3NS(=O)(=O)c3ccc(F)c(F)c3)cc2)c1C	–	–	·	·	·	·	·	·	·
Cc1noc(C)c1CSCC(=O)Nc1nc(-c2ccc(F)c(F)c2)cs1	–	82	–	–	–	49	58	–	–
O=C(Nc1ccc(COc2ccccc2)cc1)c1cccc([N+](=O)[O-])c1	–	60	–	–	–	28	68	–	–
COC(=O)C1=NN(C(=O)c2ccccc2)C(O)(c2ccc([N+](=O)[O-])cc2)C1 (stereo unspecified)	–	–	·	·	·	·	·	·	·
Cc1ccc(C)c(OCCC(=O)OCC(=O)Nc2ccc(C)c(S(=O)(=O)N3CCCCC3)c2)c1	–	53	–	–	–	39	–	–	–
SMILES	TAAR1 agonist	TAAR1 antagonist	V1aR counter	OXTR potentiator	OXTR ag	nonsel antag count	TAAR1 antag conf	Ga16 ag counter	TAAR1 ag count
COc1cc(-c2c(C(=O)c3ccccc3)[nH]c(N)c2C(N)=O)ccc1F	–	–	·	·	·	·	·	·	·
CC1CC1c1ccc(/C=C(\C#N)C(=O)Nc2ccc(Cl)cc2)o1 (stereo unspecified)	–	52	–	–	–	–	–	–	–
O=C1N[C@H](Cc2ccccc2)COC(=O)[C@H](Cc2ccc(F)cc2)C/C=C\C[C@@H]1CC(=O)N(CCO)Cc1ccccc1	–	54	–	–	–	32	49	12	–
CCCc1cc(=O)oc2cc(OCC(=O)NCCc3c[nH]c4ccc(OC)cc34)ccc12	–	60	–	–	–	30	–	–	–
COCCNc1nc(NCc2ccccc2OC)c2sccc2n1	–	–	·	·	·	·	·	·	·
CC1CCCCN1CCCNC(=O)c1ccc(NC(=O)C2=CSCCO2)cc1 (stereo unspecified)	–	–	–	–	–	·	·	·	·
O=C(Nc1nc2ccsc2c(=O)s1)c1ccco1	–	–	–	–	–	·	·	·	·
CCOC(=O)CN(C(=O)COc1nc(-c2ccccc2)cc(C)c1C#N)c1cccc(OC)c1	–	55	–	–	–	25	–	–	–
O=C(CCc1ccccc1)NCCSCc1c(F)cccc1Cl	–	–	–	–	–	·	·	·	·
C#CCN(C[C@@H](CC(C)C)NC(=O)OC(C)(C)C)S(=O)(=O)c1ccc(Br)cc1F	–	50.7	·	·	·	–	–	–	–
Cc1cccc(C(=O)Oc2ccc(/C=N/NC(=O)c3ccc(O)cc3)cc2)c1	–	73	·	·	·	37	54	–	–
CC(C)COc1ccc(C(=O)NNC(=O)c2ccc(=O)[nH]c2)cc1	–	103	–	–	–	–	–	–	–
COc1ccc(NC(=O)CSc2nc(N)cc(N)n2)cc1S(=O)(=O)N1CCCCC1	–	–	–	–	–	·	·	·	·
Oc1ccc(N=Nc2ccc3c(c2)OCCO3)c2cccnc12	–	83	–	–	–	32	–	–	–
O=C(NCCCCc1ccccc1)c1cccc(NC(=O)C2CCCCC2)c1	–	61	·	·	·	30	–	–	–
COc1ccc2c(c1)C(SCC(=O)NCCc1ccc(Cl)cc1)CC(C)(C)O2 (stereo unspecified)	–	62.1	–	–	–	–	–	–	–
CCCCN(CCCC)C(=O)C1CC=CCC1C(=O)O (stereo unspecified)	–	–	–	–	–	·	·	·	·

High-throughput results: PubChem BioAssay, The Scripps Research Institute Molecular Screening Center
